Assay [1] addresses Beta-1,3-galactosyltransferase 5 (Homo sapiens) (UniProt Q9Y2C3). Briefly: Inhibition of human recombinant soluble His-tagged beta3-GalT5 expressed in insect cells using GlcNAcbeta-Bn as substrate at 0.5 mM after 1 hr in presence of triton X-100.
The species named for assay [2] is Homo sapiens. Briefly: Inhibition of human C2GnT2 using GlcNAcbeta3GalNAcalpha-pnp as substrate at 0.5 mM after 1 hr in presence of phosphatidylcholine.
Assay [3] deals with T1, Beta-1,3-galactosyl-O-glycosyl-glycoprotein beta-1,6-N-acetylglucosaminyltransferase (Homo sapiens) (UniProt Q02742).
T1 sequence (whole entry): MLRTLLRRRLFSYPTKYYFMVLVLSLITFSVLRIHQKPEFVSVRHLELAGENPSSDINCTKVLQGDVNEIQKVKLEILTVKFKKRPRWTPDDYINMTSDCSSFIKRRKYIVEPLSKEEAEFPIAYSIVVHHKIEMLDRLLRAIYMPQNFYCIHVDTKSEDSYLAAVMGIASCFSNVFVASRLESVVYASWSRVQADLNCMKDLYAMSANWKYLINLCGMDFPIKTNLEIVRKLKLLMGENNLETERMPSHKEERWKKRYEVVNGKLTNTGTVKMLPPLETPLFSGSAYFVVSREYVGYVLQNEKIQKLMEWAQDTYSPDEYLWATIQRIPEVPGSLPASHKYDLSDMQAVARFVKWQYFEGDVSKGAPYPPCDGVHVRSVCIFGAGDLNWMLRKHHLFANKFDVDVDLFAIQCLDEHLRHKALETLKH
The assay can be described thus: Inhibition of human C2GnT1 using Galbeta3GalNAcalpha-Bn as substrate at 0.5 mM after 1 hr in presence of phosphatidylcholine.

For the next assay, the species on record is Bos taurus. Briefly: Inhibition of bovine polypeptide GalNAcT1 using AQPTPPP as substrate at 0.5 mM after 1 hr relative to control.
Assay [4] has as its target T2, Beta-1,4-galactosyltransferase 1 (Homo sapiens) (UniProt P15291).
T2 sequence (whole entry): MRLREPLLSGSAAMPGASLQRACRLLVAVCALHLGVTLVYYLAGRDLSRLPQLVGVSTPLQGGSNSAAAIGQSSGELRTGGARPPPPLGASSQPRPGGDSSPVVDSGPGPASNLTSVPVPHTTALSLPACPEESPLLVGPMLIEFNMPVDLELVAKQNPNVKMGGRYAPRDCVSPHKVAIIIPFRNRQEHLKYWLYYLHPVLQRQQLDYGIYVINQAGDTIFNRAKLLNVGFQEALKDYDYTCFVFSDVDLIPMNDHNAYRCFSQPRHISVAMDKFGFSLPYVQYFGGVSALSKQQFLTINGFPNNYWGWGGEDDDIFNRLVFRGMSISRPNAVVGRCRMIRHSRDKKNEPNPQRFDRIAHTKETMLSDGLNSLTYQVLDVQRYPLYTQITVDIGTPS
The assay can be described thus: Inhibition of human recombinant soluble His-tagged beta4-GalT1 expressed in Escherichia coli BL21 using GlcNAcbeta-Bn as substrate at 0.5 mM after 1 hr relative to control. A digest of the protocol: (§1)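 Single point at 0.5 mM bis-imidazolium salt, 10% ethanol. Acceptor 0.5 mM GlcNAcβ-Bn, donor 0.5 mM UDP-Gal. […] Enzyme: 0.34 µg His-tagged human β4-GalT1 from BL21, or bovine milk β4-GalT1. Mean ± SD of replicates.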

Assay [5] is filed under the species Homo sapiens. Briefly: Inhibition of human C2GnT2 using Galbeta3GalNAcalpha-Bn as substrate at 0.5 mM after 1 hr in presence of phosphatidylcholine.
The target in assay [6] is Beta-1,3-galactosyltransferase 5 (Homo sapiens) (UniProt Q9Y2C3). The assay can be described thus: Inhibition of human recombinant soluble His-tagged beta3-GalT5 expressed in insect cells using GlcNAcbeta-Bn as substrate at 0.5 mM after 1 hr in presence of phosphatidylcholine.
Assay [7] deals with T3, Alpha-1,6-mannosyl-glycoprotein 2-beta-N-acetylglucosaminyltransferase (Homo sapiens) (UniProt Q10469).
T3 sequence (whole entry): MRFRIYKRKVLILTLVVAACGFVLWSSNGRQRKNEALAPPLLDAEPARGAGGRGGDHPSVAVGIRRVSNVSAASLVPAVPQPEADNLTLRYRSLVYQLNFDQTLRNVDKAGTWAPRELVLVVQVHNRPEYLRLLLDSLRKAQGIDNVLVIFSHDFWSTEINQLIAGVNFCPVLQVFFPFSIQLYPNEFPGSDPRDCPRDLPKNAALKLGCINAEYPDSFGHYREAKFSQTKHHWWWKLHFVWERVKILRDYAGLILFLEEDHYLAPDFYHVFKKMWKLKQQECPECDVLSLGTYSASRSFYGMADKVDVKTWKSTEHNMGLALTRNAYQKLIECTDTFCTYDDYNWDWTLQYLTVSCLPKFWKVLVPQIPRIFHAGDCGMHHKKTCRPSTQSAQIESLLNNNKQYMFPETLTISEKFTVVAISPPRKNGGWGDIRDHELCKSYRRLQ
The assay can be described thus: Inhibition of human GNT2 […] using GnMan3-octyl as substrate at 0.5 mM after 1 hr in presence of phosphatidylcholine.

For assay [8], the target named is T4, Beta-1,4-galactosyltransferase 1 (Bos taurus) (UniProt P08037).
T4 sequence (whole entry): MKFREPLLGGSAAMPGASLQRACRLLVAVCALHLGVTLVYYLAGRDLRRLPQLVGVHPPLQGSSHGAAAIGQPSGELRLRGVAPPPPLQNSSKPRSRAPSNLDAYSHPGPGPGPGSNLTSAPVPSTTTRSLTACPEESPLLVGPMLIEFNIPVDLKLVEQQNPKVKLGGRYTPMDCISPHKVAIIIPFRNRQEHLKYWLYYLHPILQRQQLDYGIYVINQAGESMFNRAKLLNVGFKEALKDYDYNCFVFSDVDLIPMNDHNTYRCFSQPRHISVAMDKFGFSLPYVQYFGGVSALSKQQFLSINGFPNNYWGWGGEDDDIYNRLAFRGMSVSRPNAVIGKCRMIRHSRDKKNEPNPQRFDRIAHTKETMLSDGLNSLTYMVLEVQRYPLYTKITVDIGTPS
The assay can be described thus: Inhibition of bovine milk beta4-GalT1 using GlcNAcbeta-Bn as substrate at 0.5 mM after 1 hr relative to control. A digest of the protocol:
as §1

Assay [9] concerns the target Glycoprotein-N-acetylgalactosamine 3-beta-galactosyltransferase 1 (Homo sapiens) (UniProt Q9NS00). Briefly: Inhibition of human C1GalT Gal-transferase using GalNAcalpha-Bn as substrate at 0.5 mM after 1 hr in presence of phosphatidylcholine.

Values joined by “and” are separate entries in the source; they are usually repeats but may differ in a detail not shown here. Equal entries are not always repeated. Active and inactive are the calls of the source. The rule behind the calls is not given here. Bounds are passed on as bounds.

Sequence of Glycoprotein-N-acetylgalactosamine 3-beta-galactosyltransferase 1 (Homo sapiens) (Q9NS00 whole entry): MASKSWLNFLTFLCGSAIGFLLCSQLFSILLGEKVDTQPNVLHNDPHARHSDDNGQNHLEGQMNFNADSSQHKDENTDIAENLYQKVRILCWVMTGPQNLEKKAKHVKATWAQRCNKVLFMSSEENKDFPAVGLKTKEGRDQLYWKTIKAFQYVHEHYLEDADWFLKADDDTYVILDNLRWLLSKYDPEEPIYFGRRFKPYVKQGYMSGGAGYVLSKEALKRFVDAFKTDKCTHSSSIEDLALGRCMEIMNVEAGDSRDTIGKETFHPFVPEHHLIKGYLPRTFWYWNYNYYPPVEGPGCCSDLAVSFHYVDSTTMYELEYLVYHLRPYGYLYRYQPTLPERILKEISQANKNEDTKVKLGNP
Sequence of Beta-1,3-galactosyltransferase 5 (Homo sapiens) (Q9Y2C3 whole entry, looked up): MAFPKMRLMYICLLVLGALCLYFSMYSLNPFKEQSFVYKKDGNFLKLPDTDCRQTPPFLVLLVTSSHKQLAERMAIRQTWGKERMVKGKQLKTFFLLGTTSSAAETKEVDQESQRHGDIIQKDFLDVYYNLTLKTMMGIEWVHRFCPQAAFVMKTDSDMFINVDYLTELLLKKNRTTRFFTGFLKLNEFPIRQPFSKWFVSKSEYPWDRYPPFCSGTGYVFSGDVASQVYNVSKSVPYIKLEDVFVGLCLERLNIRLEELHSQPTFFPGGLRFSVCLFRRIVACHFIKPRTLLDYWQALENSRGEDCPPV

In the case of `C[n+]1ccn(CCCCCCCCCCCCCCCCCCCCn2cc[n+](C)c2)c1`, the inhibition result in assay [1] and in assay [6] was “inactive” in each case. The inhibition in the assay filed under Homo sapiens [2] is under 1%; in assay [3], 100%; in the assay filed under Bos taurus it was 96.8% and 91%; in assay [4], 40.7% and 54%; in the assay filed under Homo sapiens [5], under 1%; in [7], under 1%. The inhibition is 40.7% and 54% in assay [8]; under 1% in assay [9].

The values are drawn from ChEMBL document CHEMBL2321737, “Selective inhibition of glycosyltransferases by bivalent imidazolium salts” (Bioorg Med Chem, 2013).
